Among the data in ChEMBL document CHEMBL1137660, “Molecular and biochemical characterization of the chromosome-encoded class A beta-lactamase BCL-1 from Bacillus clausii” (Antimicrob Agents Chemother, 2007) are fold change (FC), Ratio and Activity values, retold here.

The nature of experiment [1]: Ratio of Kcat to Km for Bacillus clausii NR beta-lactamase BCL1 to ratio of Kcat/Km for Bacillus anthracis beta-lactamase Bla1.
The nature of experiment [2]: Ratio of Kcat for Bacillus clausii NR beta-lactamase BCL1 to Kcat for Bacillus cereus beta lactamase BcI.
Experiment [3] is described as follows: Ratio of Kcat for Bacillus cereus beta-lactamase BcI to Kcat for Bacillus clausii NR beta-lactamase BCL1.
Experiment [4] has as its target T1, Beta-lactamase (Bacillus clausii) (UniProt A8RR46).
T1 sequence (whole entry): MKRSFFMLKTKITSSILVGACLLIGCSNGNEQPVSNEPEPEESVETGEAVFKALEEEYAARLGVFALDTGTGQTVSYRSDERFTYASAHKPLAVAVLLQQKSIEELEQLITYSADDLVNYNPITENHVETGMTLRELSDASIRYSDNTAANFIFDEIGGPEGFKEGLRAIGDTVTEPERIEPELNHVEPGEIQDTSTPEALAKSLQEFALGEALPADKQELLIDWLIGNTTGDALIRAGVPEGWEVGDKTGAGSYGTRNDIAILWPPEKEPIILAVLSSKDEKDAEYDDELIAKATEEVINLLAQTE
The experiment can be described thus: Induction of Bacillus clausii ATCC 21537 beta-lactamase BCL1 activity expressed in Escherichia coli BL21 (DE3) assessed as specific activity per mg of protein at 5 ug/ml. The following applies: Shouchella clausii. In short, it runs like this:
(§1)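 Induction in B. clausii NR and ATCC 21537 cultures using cefoxitin at 1 to 5 μg/ml as inducer. β-Lactamase activity of extracts read with 100 μM penicillin G as substrate and expressed per mg protein.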

For experiment [5], the target named is T1, Beta-lactamase (Bacillus clausii). The experiment can be described thus: Induction of Bacillus clausii NR beta-lactamase BCL1 activity expressed in Escherichia coli BL21 (DE3) assessed as specific activity per mg of protein at 5 ug/ml. The settings on record: Shouchella clausii. The gist of the method: as §1
The target is the same in experiment [6]. The experiment can be described thus: Activity of Bacillus clausii NR beta-lactamase BCL1 expressed in Escherichia coli BL21 (DE3) assessed as specific activity per mg of protein at 100 uM. The following applies: Shouchella clausii. The gist of the method: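 Enzyme from E. coli BL21(DE3)(pET-BCL-1), induced with 0.4 mM IPTG at 37°C for 5 h in TS broth with amoxicillin and kanamycin. Cells were sonicated. Enzyme purified by S-Sepharose (50 mM phosphate, pH 6.5) then Q-Sepharose (20 mM Tris-HCl, pH 9; 0–1 M NaCl gradient). Protein by DC assay. Activity read with 100 μM cephalothin as substrate.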

Take `CCN1CCN(C(=O)N[C@@H](C(=O)N[C@@H]2C(=O)N3[C@@H]2SC(C)(C)[C@@H]3C(=O)O)c2ccccc2)C(=O)C1=O`: in experiment [1], the fold change (FC) turned out to be 10.

On to `CO/N=C(\C(=O)N[C@@H]1C(=O)N2C(C(=O)O)=C(COC(N)=O)CS[C@H]12)c1ccco1`, for which the fold change (FC) in experiment [2] amounted to 100. As for `CC1(C)S[C@@H]2[C@H](NC(=O)[C@H](C(=O)O)c3ccsc3)C(=O)N2[C@H]1C(=O)O`, the fold change (FC) in experiment [1] is 10. Regarding `CC1(C)S[C@@H]2[C@H](NC(=O)[C@H](N)c3ccc(O)cc3)C(=O)N2[C@H]1C(=O)O`, the fold change (FC) in experiment [1] was found to be 10. Regarding `O=C(Cc1cccs1)N[C@@H]1C(=O)N2C(C(=O)[O-])=C(C[n+]3ccccc3)CS[C@H]12`, the fold change (FC) in experiment [1] turned out to be 2. With `CC1(C)S[C@@H]2[C@H](NC(=O)Cc3ccccc3)C(=O)N2[C@H]1C(=O)O`, in experiment [1], the fold change (FC) came out at 10. In addition, the Ratio in experiment [3] came out at 200. For `CO/N=C(\C(=O)N[C@@H]1C(=O)N2C(C(=O)[O-])=C(C[n+]3cccc4c3CCC4)CS[C@H]12)c1csc(N)n1`, in experiment [2], the fold change (FC) was found to be 500. On to `CO[C@@]1(NC(=O)Cc2cccs2)C(=O)N2C(C(=O)O)=C(COC(N)=O)CS[C@@H]21`, for which the Activity in experiment [4] and in experiment [5] was 500 U throughout.

For the compound `CC(=O)OCC1=C(C(=O)O)N2C(=O)[C@@H](NC(=O)Cc3cccs3)[C@H]2SC1`, in experiment [2], the fold change (FC) turned out to be 100. Further, the Activity in experiment [6] amounted to 35 U.

As to `CO/N=C(\C(=O)N[C@@H]1C(=O)N2C(C(=O)O)=C(COC(C)=O)CS[C@H]12)c1csc(N)n1`, the fold change (FC) in experiment [2] was 100.
